Results of several laboratories.
Compare with care: the assays were run in different laboratories.
Target: Serine/threonine-protein kinase OSR1 (OXSR1, Homo sapiens, UniProt O95747)

SMILES | assay | system | conditions | endpoint | result
Cn1c2c(c3ccc(Cl)c(Cl)c31)C(C#N)C1(CCNCC1)NC2=O (racemic) | thermal stability, DSF | – | 10 µM | ΔTm | -0.1 °C
O=C(Nc1cnn(-c2csc(C(=O)NC3COC3)c2)c1)Nc1ccccc1Cl | enzyme activity, inhibitor | – | 5 µM | remaining activity | 92.6%
Cc1ccc(Nc2nccc(N(C)c3ccc4c(C)n(C)nc4c3)n2)cc1S(N)(=O)=O | enzyme activity, inhibitor | – | 0.5 µM | remaining activity | 103%
Cn1c2c(c3ccc(Cl)c(Cl)c31)C(C#N)C1(CCN(C(=O)OC(C)(C)C)CC1)NC2=O (racemic) | thermal stability, DSF | – | 10 µM | ΔTm | -0.1 °C
O=C1NC(c2ccccn2)Sc2ccccc21 (stereo not shown) | cell-free assay, competition with immobilised ligand | – | 1 µM | remaining binding | 100%
Cc1ccc(NC(=O)c2ccc(CN3CCN(C)CC3)cc2)cc1Nc1nc(-c2cccnc2)cs1 | cell-free assay | – | 0.5 µM | remaining signal | 95.6%
Nc1ncnc2occ(-c3ccc(NC(=O)Nc4cc(C(F)(F)F)ccc4F)cc3)c12 | cell-free assay, inhibitor | – | 20 µM | remaining signal | 9.5%
N#CC1c2c([nH]c3c(Cl)c(Cl)ccc23)C(=O)NC12CCCCC2 (racemic) | thermal stability, DSF | – | 10 µM | ΔTm | 0.1 °C
CC(C)(O)[C@H]1CC[C@H](Nc2ccc3ncc(-c4cccc(C(F)(F)F)c4)n3n2)CC1 | enzyme activity, inhibitor | – | 1 µM | remaining activity | 102%
FC(F)(F)Oc1cccc(-c2cnc3ccc(-c4ccncc4)nn23)c1 | enzyme activity, inhibitor, radiometric | – | 5 µM | activity vs control | 104%
O=C1Nc2ccc(Cl)cc2C1=Cc1cc(Cl)c(O)c(Cl)c1 | cell-free assay | – | 0.5 µM | remaining signal | 91.6%
CCc1ccccc1C(=O)Nc1n[nH]c2c(C)c(F)c(C3C(C#N)=C(C)N(C)C(C)=C3C#N)cc12 | cell-free assay, competition with immobilised ligand | – | 1 µM | remaining binding | 100%
COc1cc(Nc2c(C#N)cnc3cc(OCCCN4CCN(C)CC4)c(OC)cc23)c(Cl)cc1Cl | cell-free assay | – | 0.5 µM | remaining signal | 100%
Cc1c(NC(=O)c2cc(C(N)=O)nc3cc(F)ccc23)c(C(F)(F)F)nn1Cc1ccc(C(C)(C)C)cc1 | cell-free assay, competition with immobilised ligand | – | 1 µM | remaining binding | 100%
CCN1CCC2(CC1)NC(=O)c1c(c3ccc(Cl)c(Cl)c3n1C)C2C#N (racemic) | thermal stability, DSF | – | 10 µM | ΔTm | 0 °C
c1ccc(CNc2nc(N3CCOc4ccccc43)nc3c2CCCC3)cc1 | target engagement in cells, inhibitor, chemoproteomics | – | 20 mM | inhibition | -9%
COCCOc1nc(-c2ccc(Cl)nc2)nc2c1CN(C(=O)c1ncn3ccccc13)CC2 | cell-free assay, competition with immobilised ligand | – | 0.1 µM | remaining binding | 100%
CCC1(CC)NC(=O)c2c(c3ccc(Cl)c(Cl)c3n2C)C1C#N (stereo not shown) | thermal stability, DSF | – | 10 µM | ΔTm | -0.3 °C
Cc1nc(Cc2cccc(C(F)(F)F)c2)sc1-c1ccc(C(N)=O)nc1 | cell-free assay, competition with immobilised ligand | – | 1 µM | remaining binding | 100%
CCN1CCN(Cc2ccc(NC(=O)c3ccc(C)c(Oc4ccnc5[nH]ccc45)c3)cc2C(F)(F)F)CC1 | target engagement in cells, inhibitor, chemoproteomics | Huh-7 | 1 µM | inhibition | -64.3%
COc1cc(Nc2cnc(C#N)c(O[C@H](C)CN(C)C)n2)ncc1-c1cnn(C)c1 | enzyme activity, inhibitor, radiometric | – | 1 µM | remaining activity | 115%
N#CC1(c2ccccn2)CCN(Cc2cc(C(=O)N3CCCC3)c(=O)n3ccccc23)CC1 | cell-free assay, competition with immobilised ligand | – | 1 µM | remaining binding | 100%
COc1cc(/C=C/C(=O)CC(=O)/C=C/c2ccc(O)c(OC)c2)ccc1O | enzyme activity, inhibitor | – | 1 µM | activity vs control | 104%
CN1CCC2(CC1)NC(=O)c1c(c3ccc(Cl)c(Cl)c3n1C)C2C#N (racemic) | thermal stability, DSF | – | 10 µM | ΔTm | -0.3 °C
O=C(O)c1cc(-c2ccc(C3CCNCC3)cc2)c2ccc(-c3ccc(C(F)(F)F)cc3)cc2c1 | cell-free assay, competition with immobilised ligand | – | 1 µM | remaining binding | 100%
